Assay [1] can be described thus: reducers of endogenous Her2 protein level, primary screen, SKBR3 breast tumor cells, AlphaScreen, ATP viability (AID 461;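 active = Her2 level under about 52% in both replicate screens, with viability over 70% of control, limit read from the data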;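 for Her2 level: lower value means less Her2 protein in the cells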;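 for viability: percent of carrier control wells set as 100% viability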). The conditions noted are these: 18-24 h, measured here: SKBR3 viability, ATP luminescence, at 10 µM.
Assay [2] addresses Receptor tyrosine-protein kinase erbB-2 (Homo sapiens) (UniProt P04626). Described as above. The conditions noted are these: 18-24 h, at 10 µM, stronger effect = lower value.
Assay [3] is described as follows: SK-BR-3 cell growth inhibitors, pilot screen, 24 h, human (AID 572;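 active = viability at or below 10% of carrier control in both of two separate runs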;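 note: compound exposure lasted between 18 and 24 h rather than exactly 24 h; 100% = carrier-treated control wells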). The conditions noted are these: SK-BR-3 viability, CellTiter-Glo luminescence, at 10 µM, stronger effect = lower value. On the technique in general: ATP-based viability assays read luminescence as a measure of living cells.
The nature of assay [4]: HUVEC growth inhibition – cell-based, human, primary screen (AID 575;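 active = viability at or below 30% in both replicate assays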;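 note: 100% = median of untreated cell wells with 0.1% DMSO on each plate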). The conditions noted are these: HUVEC proliferation, CellTiter-Glo luminescence, 72 h; at 10 µM; stronger effect = lower value. The essentials: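 System: primary human umbilical vein endothelial cells; Quantity: 1250 endothelial cells in each well; Buffer or medium: supplemented EBM, 2% fetal bovine serum; Doses: one dose, 10 µM final, 0.1% DMSO; Incubation: 72 h compound incubation; Technique: ATP-based CellTiter-Glo luminescent read; Evaluation: percent of median DMSO-control luminescence; Controls: vehicle and MePR control wells.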

Assay [5] in a line: growth inhibitors of H69AR lung tumor, primary screen, human, duplicate replicates (AID 580).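 Note: 100% = mean luminescence of untreated wells and 0% = no signal.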 The conditions noted are these: H69AR lung tumor cells viability, ATP luminescence, 72 h; at 10 µM; stronger effect = lower value.
Assay [6] is described as follows: reversal of MRP1-mediated doxorubicin resistance, pilot screen, H69AR cells, doxorubicin co-treatment (AID 601;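 active = viability loss from added drug above about 55%, and viability with drug at most 40%, in both replicates, limit read from the data, passing the limit was not always enough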). The conditions noted are these: CellTiter-Glo, 72 h, at 10 µM; for differential viability (reversal): stronger effect = higher value.
Assay [7] is described as follows: 384-well plate pilot, post-Golgi transport modulator project, inhibition of yeast transport mutant growth (AID 636; in the data active = inhibition above about 31%). The conditions noted are these: absorbance 615 nm, about 18 h, stronger effect = higher value.
The nature of assay [8]: growth suppression of yeast trafficking mutant, preliminary HTS, modulators of trafficking downstream of Golgi apparatus project, 1536-format plate, OD 615 nm (AID 637; in the data active = inhibition above about 30%). The conditions noted are these: yeast transport mutant growth, absorbance 615 nm, 18 h; stronger effect = higher value.
The mark [9] stands for this setting: H69AR cells + 2 uM doxorubicin, measured here: viability with 2 uM doxorubicin, stronger effect = lower value.
The mark [10] stands for this setting: H69AR cells, compound alone cytotoxicity.

Active and inactive are the calls of the source.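 Rule for the calls, unless noted: active = viability at or under a set limit in both replicates, limit being median viability minus 3 SD (cut at about 48% in these data, passing the limit was not always enough); inconclusive = at or under the limit in just one replicate; inactive = at or above the limit in both replicates.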

Sequence of Receptor tyrosine-protein kinase erbB-2 (Homo sapiens) (P04626 whole entry, looked up): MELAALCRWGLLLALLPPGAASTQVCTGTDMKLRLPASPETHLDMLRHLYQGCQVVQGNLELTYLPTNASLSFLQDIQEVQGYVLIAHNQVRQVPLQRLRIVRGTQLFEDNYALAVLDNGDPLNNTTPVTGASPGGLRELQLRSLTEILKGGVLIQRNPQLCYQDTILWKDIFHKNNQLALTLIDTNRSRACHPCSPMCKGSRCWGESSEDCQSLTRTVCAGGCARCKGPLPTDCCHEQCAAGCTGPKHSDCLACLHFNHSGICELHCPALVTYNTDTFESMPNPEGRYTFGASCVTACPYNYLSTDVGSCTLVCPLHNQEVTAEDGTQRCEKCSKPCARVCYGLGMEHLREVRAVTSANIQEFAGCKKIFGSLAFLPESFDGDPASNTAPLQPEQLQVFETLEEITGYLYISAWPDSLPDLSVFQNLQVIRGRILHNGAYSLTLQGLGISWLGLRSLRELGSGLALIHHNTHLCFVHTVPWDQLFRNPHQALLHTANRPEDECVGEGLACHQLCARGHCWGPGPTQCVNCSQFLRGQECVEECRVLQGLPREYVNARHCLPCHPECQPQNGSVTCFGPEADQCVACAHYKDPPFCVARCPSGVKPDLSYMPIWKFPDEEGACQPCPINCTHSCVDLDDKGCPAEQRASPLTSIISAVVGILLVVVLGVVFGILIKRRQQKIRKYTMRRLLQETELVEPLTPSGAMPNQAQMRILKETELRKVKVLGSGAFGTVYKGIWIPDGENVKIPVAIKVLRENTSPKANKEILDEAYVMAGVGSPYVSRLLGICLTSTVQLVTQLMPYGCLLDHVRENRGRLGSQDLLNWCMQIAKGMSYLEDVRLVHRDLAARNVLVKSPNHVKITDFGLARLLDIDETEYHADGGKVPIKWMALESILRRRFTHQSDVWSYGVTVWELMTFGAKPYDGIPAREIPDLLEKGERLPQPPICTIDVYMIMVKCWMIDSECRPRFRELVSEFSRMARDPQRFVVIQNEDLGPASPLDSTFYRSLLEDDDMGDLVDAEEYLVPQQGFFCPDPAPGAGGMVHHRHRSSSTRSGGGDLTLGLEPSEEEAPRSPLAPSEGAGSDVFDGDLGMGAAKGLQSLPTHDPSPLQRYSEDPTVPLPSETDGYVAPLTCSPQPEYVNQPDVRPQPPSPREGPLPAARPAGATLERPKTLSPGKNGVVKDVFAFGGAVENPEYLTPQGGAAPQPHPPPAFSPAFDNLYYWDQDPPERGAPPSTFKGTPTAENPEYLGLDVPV

One may read the viability as a read-out of living cells in per cent, often relative to untreated cells. What is called inhibition is the change of the read-out against control, counted positive when it falls. As for `CN(Cc1ccccc1)C(=O)CNC(=O)Cn1cnc2ccccc2c1=O`, the viability in assay [1] is 100%; in assay [3] it was 100% (inactive); in assay [4], 91.9% (inactive); in assay [5] it was 100% (inactive); in assay [6] (setting [9]), 90.8%; in assay [6] (setting [10]) it was 100%. The Her2 level in assay [2] was 83% (inactive). Besides, the differential viability (reversal) in assay [6] (H69AR cells + 2 uM doxorubicin) is 9.23% (inactive). For the same compound, the inhibition in assay [7] is -3.11% (inactive); in assay [8] it was -5.71% (inactive).

Take `O=C(N1CCOCC1)N1CCC(NC(=O)C23CC4CC(CC(C4)C2)C3)CC1`: the viability was 90% in assay [1]; 90% (inactive) in assay [3]; 99.6% (inactive) in assay [4]; 98.8% (inactive) in assay [5]; 90.4% in assay [6] (setting [9]); 98.8% in assay [6] (setting [10]). Further, in assay [2], the Her2 level is 88% (inactive). In assay [6] (H69AR cells + 2 uM doxorubicin), the differential viability (reversal) was 8.44% (inactive). The inhibition is -6% (inactive) in assay [7] and 4.84% (inactive) in assay [8].

As to `Cc1ccc2ncnc(NCCCN3CCOCC3)c2c1`, the viability in assay [1] was 98.5%; in assay [3], 98.5% (inactive); in assay [4] it was 91.4% (inactive); in assay [5] it was 101% (inactive); in assay [6] (setting [9]) it was 102%; in assay [6] (setting [10]) it was 101%. The Her2 level in assay [2] is 120% (inactive). In addition, the differential viability (reversal) in assay [6] (H69AR cells + 2 uM doxorubicin) was -0.115% (inactive). For the same compound, the values for the inhibition in assay [7] and in assay [8] were -0.79% (inactive) and 5.41% (inactive), respectively.

As for `CCOC(=O)C1=C(c2ccccc2)N2CCN=C2S1`, the viability is 94.5% in assay [1]; 94.5% (inactive) in assay [3]; 100% (inactive) in assay [4]; 94.8% (inactive) in assay [5]; 88.8% in assay [6] (setting [9]); 94.8% in assay [6] (setting [10]). In addition, the Her2 level in assay [2] is 100% (inactive). Further, the differential viability (reversal) in assay [6] (H69AR cells + 2 uM doxorubicin) is 5.97% (inactive). The inhibition in assay [7] is -0.93% (inactive); in assay [8] it was -9.68% (inactive).

As for `NCC(O)COc1ccc2c(c1)OCO2` (stereo not given), the viability in assay [1] was 99%; in assay [3] it was 99% (inactive); in assay [4] it was 104% (inactive); in assay [5] it was 100% (inactive); in assay [6] (setting [9]), 97%; in assay [6] (setting [10]) it was 100%. Moreover, the Her2 level in assay [2] was 120% (inactive). In addition, the differential viability (reversal) in assay [6] (H69AR cells + 2 uM doxorubicin) is 3.33% (inactive). Besides, the inhibition in assay [7] was 3.16% (inactive); in assay [8] it was 6.39% (inactive).

`COc1ccc(-c2cc(C(=O)N3CCN(Cc4ccccc4)CC3)no2)cc1OC`: the viability was 99% in assay [1]; 99% (inactive) in assay [3]; 81.5% (inactive) in assay [4]; 98.5% (inactive) in assay [5]; 77.8% in assay [6] (setting [9]); 98.5% in assay [6] (setting [10]). Also, the Her2 level in assay [2] is 64.5% (inactive). The differential viability (reversal) in assay [6] (H69AR cells + 2 uM doxorubicin) was 20.8% (inactive). Further, the inhibition is -5.68% (inactive) in assay [7] and 9% (inactive) in assay [8].

With `COC(=O)C(O)(CC(=O)c1ccc(OC)cc1)C(F)(F)F` (stereo not given), the viability is 100% in assay [1]; 100% (inactive) in assay [3]; 91.5% (inactive) in assay [4]; 95.9% (inactive) in assay [5]; 95.3% in assay [6] (setting [9]); 95.9% in assay [6] (setting [10]). Further, the Her2 level in assay [2] was 98% (inactive). The differential viability (reversal) in assay [6] (H69AR cells + 2 uM doxorubicin) is 0.63% (inactive). The inhibition in assay [7] is -1.33% (inactive); in assay [8] it was -5% (inactive).

In the case of `COc1ccc(Oc2nc(Oc3ccc(OC)cc3)nc(Oc3ccc(OC)cc3)n2)cc1`, the viability in assay [1] is 104%; in assay [3] it was 104% (inactive); in assay [4], 95.6% (inactive); in assay [5] it was 94.6% (inactive); in assay [6] (setting [9]) it was 87.7%; in assay [6] (setting [10]), 94.6%. For the same compound, the Her2 level in assay [2] was 102% (inactive). The differential viability (reversal) in assay [6] (H69AR cells + 2 uM doxorubicin) is 6.92% (inactive). Besides, the results for the inhibition in assay [7] and in assay [8] were -0.93% (inactive) and -5.81% (inactive), respectively.

Take `COc1ccc(C)cc1S(=O)(=O)Nc1cccnc1`: the viability in assay [1] is 90.5%; in assay [3], 90.5% (inactive); in assay [4], 91.2% (inactive); in assay [5] it was 88.4% (inactive); in assay [6] (setting [9]), 86.9%; in assay [6] (setting [10]) it was 88.4%. Moreover, the Her2 level in assay [2] is 84.5% (inactive). Also, the differential viability (reversal) in assay [6] (H69AR cells + 2 uM doxorubicin) was 1.54% (inactive). Also, the inhibition in assay [7] is -4.19% (inactive); in assay [8] it was 0.16% (inactive).

With `Cc1ccc(-n2c(Cc3cccn3C)nnc2SCC(=O)NCc2ccc3c(c2)OCO3)cc1`, the viability is 97.5% in assay [1]; 97.5% (inactive) in assay [3]; 88.2% (inactive) in assay [4]; 85.8% (inactive) in assay [5]; 80.7% in assay [6] (setting [9]); 85.8% in assay [6] (setting [10]). For the same compound, in assay [2], the Her2 level was 89% (inactive). The differential viability (reversal) in assay [6] (H69AR cells + 2 uM doxorubicin) was 5.04% (inactive). In addition, the inhibition in assay [7] was -5.07% (inactive); in assay [8], -4.59% (inactive).

For `O=C(NCC(=O)N(c1ccc2c(c1)OCCO2)C(C(=O)NC1CCCC1)c1ccco1)c1ccco1` (stereo not given), the viability in assay [1] was 92%; in assay [3], 92% (inactive); in assay [4] it was 97.2% (inactive); in assay [5] it was 92.1% (inactive); in assay [6] (setting [9]), 78.7%; in assay [6] (setting [10]), 92.1%. Also, the Her2 level in assay [2] was 102% (inactive). Moreover, in assay [6] (H69AR cells + 2 uM doxorubicin), the differential viability (reversal) is 13.4% (inactive). Also, the values for the inhibition in assay [7] and in assay [8] were -4.53% (inactive) and -9.05% (inactive), respectively.

For the compound `CCOC(=O)c1[nH]c(C)c(C(=O)NCc2ccccn2)c1C`, the viability in assay [1] was 134%; in assay [3], 134% (inactive); in assay [4] it was 83.4% (inactive); in assay [5] it was 102% (inactive); in assay [6] (setting [9]) it was 96.8%; in assay [6] (setting [10]) it was 102%. The Her2 level in assay [2] is 115% (inactive). Moreover, the differential viability (reversal) in assay [6] (H69AR cells + 2 uM doxorubicin) is 4.79% (inactive). Moreover, the inhibition in assay [7] was -5.07% (inactive); in assay [8], 9.37% (inactive).

Regarding `Cn1c(=O)c2nc(Cl)n(Cc3ccc(Cl)cc3Cl)c2n(C)c1=O`, the viability in assay [1] was 96%; in assay [3], 96% (inactive); in assay [4] it was 105% (inactive); in assay [5], 88.3% (inactive); in assay [6] (setting [9]) it was 75.9%; in assay [6] (setting [10]), 88.3%. Also, the Her2 level in assay [2] was 75% (inactive). Besides, the differential viability (reversal) in assay [6] (H69AR cells + 2 uM doxorubicin) was 12.5% (inactive). The inhibition is -3.2% (inactive) in assay [7] and 7.58% (inactive) in assay [8].

Turning to `N#C/C(=C(/O)CN1CCOCC1)c1nc2ccccc2s1`, the viability in assay [1] was 89.5%; in assay [3] it was 89.5% (inactive); in assay [4], 99.3% (inactive); in assay [5], 106% (inactive); in assay [6] (setting [9]), 100%; in assay [6] (setting [10]) it was 106%. Moreover, the Her2 level in assay [2] is 145% (inactive). For the same compound, the differential viability (reversal) in assay [6] (H69AR cells + 2 uM doxorubicin) is 5.77% (inactive). Moreover, the inhibition in assay [7] is 2.73% (inactive); in assay [8], -13.8% (inactive).

On to `COc1cc(OC)cc(C(=O)NCCN2CCOCC2)c1`, for which the viability in assay [1] is 105%; in assay [3] it was 105% (inactive); in assay [4] it was 98.3% (inactive); in assay [5] it was 94.1% (inactive); in assay [6] (setting [9]), 92.6%; in assay [6] (setting [10]) it was 94.1%. In assay [2], the Her2 level is 92% (inactive). In assay [6] (H69AR cells + 2 uM doxorubicin), the differential viability (reversal) was 1.49% (inactive). Further, the inhibition in assay [7] is -4.47% (inactive); in assay [8], -4.36% (inactive).

For `CCOC(=O)C1=C(c2ccccc2)NC(=O)NC1c1ccc(N(C)C)cc1` (stereo not given), the viability in assay [1] is 85.5%; in assay [3], 85.5% (inactive); in assay [4], 106% (inactive); in assay [5] it was 97.6% (inactive); in assay [6] (setting [9]), 97%; in assay [6] (setting [10]) it was 97.6%. The Her2 level in assay [2] was 87% (inactive). In addition, in assay [6] (H69AR cells + 2 uM doxorubicin), the differential viability (reversal) is 0.56% (inactive). For the same compound, the results for the inhibition in assay [7] and in assay [8] were -2.08% (inactive) and 14.7% (inactive), respectively.

(Values after PubChem BioAssay.)
